Blank lines part the entries; values can stand above or below the molecule they belong to. The source made the active and inactive calls. No cut-off for these calls is given here.
Key:
[1] = test system: Tobacco mosaic virus; assay: Inhibition of TMV U1 multiplication in tobacco BY2 protoplast at 10 nM assessed as inhibition of local lesions on Chenopodium quinoa leaves by local lesion assay after 3 days postinfection; format: functional; details: U1, 72 h
How it was run: (§1)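 TMV premixed with compound at a range of concentrations used to inoculate tobacco BY-2 protoplasts; virus multiplication then assayed by counting local lesions on the local lesion host Chenopodium quinoa.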

[2] = test system: Tobacco mosaic virus; assay: Inhibition of TMV U1 multiplication in tobacco BY2 protoplast at 50 nM assessed as local lesion size on Chenopodium quinoa leaves by local lesion assay; format: functional
[3] = test system: Tobacco mosaic virus; assay: Inhibition of TMV U1 multiplication in tobacco BY2 protoplast at 30 nM assessed as inhibition of local lesions on Chenopodium quinoa leaves by local lesion assay after 3 days postinfection; format: functional; details: U1, 72 h; how it was run: as §1
[4] = test system: Tobacco mosaic virus; assay: Inhibition of TMV U1 multiplication in tobacco BY2 protoplast at 20 nM assessed as local lesion size on Chenopodium quinoa leaves by local lesion assay; format: functional
[5] = test system: Tobacco mosaic virus; assay: Inhibition of TMV U1 multiplication in tobacco BY2 protoplast at 40 nM assessed as local lesion size on Chenopodium quinoa leaves by local lesion assay; format: functional
[6] = test system: Tobacco mosaic virus; assay: Decrease in TMV U1 coat protein level in TMV infected tobacco BY2 protoplast at 50 nM by Western blot analysis; format: functional, organism-based
How it was run: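 BY-2 protoplasts (5 ml, 1.5 × 10⁶/ml) infected with TMV pretreated with compound; total protein extracted and coat protein detected by Western blot.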

[7] = test system: Sindbis virus; assay: Antiviral activity against Sindbis virus XJ160 in BHK21 cells assessed as reduction of virus-induced cytopathic effect after 24 hrs; format: functional, organism-based; details: BHK-21
How it was run: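 SINV XJ-160 (2 × 10⁵ pfu/ml, thrice plaque-purified) treated with compound for 15 min, adsorbed 1 h to BHK-21 cells at MOI 0.01 in quadruplicate; washed, fresh DMEM with 5% FBS added, cells kept at 37°C, 5% CO₂. Cytopathic morphology scored by light microscopy at 24 hpi.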

[8] = test system: Tobacco mosaic virus; assay: Inhibition of TMV U1 multiplication in tobacco BY2 protoplast at 10 nM assessed as local lesion size on Chenopodium quinoa leaves by local lesion assay; format: functional
[9] = test system: Tobacco mosaic virus; assay: Inhibition of TMV U1 multiplication in tobacco BY2 protoplast at 40 nM assessed as inhibition of local lesions on Chenopodium quinoa leaves by local lesion assay after 3 days postinfection; format: functional; details: U1, 72 h; how it was run: as §1
[10] = test system: Tobacco mosaic virus; assay: Inhibition of TMV U1 multiplication in tobacco BY2 protoplast at 50 nM assessed as inhibition of local lesions on Chenopodium quinoa leaves by local lesion assay after 3 days postinfection; format: functional; details: U1, 72 h; how it was run: as §1
[11] = Growth inhibition of hamster BHK21 cells at 100 nM after 48 hrs; format: cell-based, Mesocricetus auratus; details: bhk-21, 48 h, 0.1 µM
How it was run: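 BHK-21 cells mock-infected and incubated with 100 nM compound for 48 h; cell morphology and growth examined by light microscopy.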

[12] = test system: Tobacco mosaic virus; assay: Inhibition of TMV U1 multiplication in tobacco BY2 protoplast at 20 nM assessed as inhibition of local lesions on Chenopodium quinoa leaves by local lesion assay after 3 days postinfection; format: functional; details: U1, 72 h; how it was run: as §1
[13] = test system: Tobacco mosaic virus; assay: Inhibition of TMV U1 multiplication in tobacco BY2 protoplast at 30 nM assessed as local lesion size on Chenopodium quinoa leaves by local lesion assay; format: functional
[14] = test system: Tobacco mosaic virus; assay: Inhibition of TMV U1 replication in tobacco BY2 protoplast by local lesion assay using Chenopodium quinoa leaves; format: functional, organism-based; how it was run: as §1
[15] = test system: Tobacco mosaic virus; assay: Inhibition of TMV U1 replication in tobacco BY2 protoplast at 50 nM by local lesion assay using Chenopodium quinoa leaves; format: functional, organism-based; how it was run: as §1
[16] = test system: Tobacco mosaic virus; assay: Antiviral activity against GFP-fused TMV U1 infected Nicotiana tabacum cv K326 plant leaves assessed as inhibition of virus movement by GFP fluorescence assay; format: functional, organism-based
[17] = test system: Tobacco mosaic virus; assay: Antiviral activity against TMV U1 infected Nicotiana tabacum cv K326 plant leaves assessed as inhibition of systemic virus infection; format: functional, organism-based

- IC50 [14]: 25 nM
SMILES: CO[C@@H]1C[C@H](O[C@H]2CC[C@@]3(C)C(=CC[C@H]4C(=O)OC5CO[C@]6(C)OC=C(CC[C@@H]43)[C@H]56)C2)O[C@H](C)[C@H]1O (stereo not given in full) [CYNATRATOSIDE A]
- inhibition at 0.01 µM [1]: 20%
- Activity [2]: 0 mm
- inhibition at 0.03 µM [3]: 87%
- Activity [4]: 1.8 mm
- Activity [5]: 1.2 mm
- Activity [6]: Active
- Activity [7]: Dose-dependent effect
- Activity [8]: 2.3 mm
- inhibition at 0.04 µM [9]: 93%
- inhibition at 0.05 µM [10]: 100%
- Activity [11]: Non-toxic
- inhibition at 0.02 µM [12]: 37%
- Activity [13]: 1.5 mm
- Activity [15]: Active

- IC50 [14]: 17 nM
SMILES: C[C@]12OC=C3CC[C@H]4[C@@H](CC=C5C[C@@H](O)CC[C@@]54C)C(=O)OC(CO1)[C@@H]32 (stereo not given in full) [GLAUCOGENIN C]
- Activity [16]: Active
- inhibition at 0.01 µM [1]: 17%
- Activity [2]: 0 mm
- inhibition at 0.03 µM [3]: 79%
- Activity [4]: 1.9 mm
- Activity [5]: 1.3 mm
- Activity [6]: Active
- Activity [7]: Dose-dependent effect
- Activity [8]: 2.1 mm
- inhibition at 0.04 µM [9]: 85%
- inhibition at 0.05 µM [10]: 100%
- Activity [11]: Non-toxic
- inhibition at 0.02 µM [12]: 60%
- Activity [13]: 1.5 mm
- Activity [15]: Active

- IC50 [14]: 25 nM
SMILES: CO[C@H]1C[C@H](O[C@H]2[C@@H](OC)C[C@H](O[C@@H]3[C@@H](C)O[C@H](O[C@H]4CC[C@@]5(C)C(=CC[C@H]6C(=O)OC7CO[C@]8(C)OC=C(CC[C@@H]65)[C@H]78)C4)C[C@H]3OC)O[C@@H]2C)O[C@@H](C)[C@@H]1O[C@@H]1O[C@H](CO)[C@@H](O[C@@H]2O[C@H](CO)[C@@H](O)[C@H](O)[C@H]2O)[C@H](O)[C@H]1O (stereo not given in full) [PANICULATUMOSIDE D]
- Activity [16]: Active
- inhibition at 0.01 µM [1]: 6%
- Activity [17]: Active
- Activity [2]: 0 mm
- inhibition at 0.03 µM [3]: 79%
- Activity [4]: 1.6 mm
- Activity [5]: 1.2 mm
- Activity [6]: Active
- Activity [7]: Dose-dependent effect
- Activity [8]: 1.7 mm
- inhibition at 0.04 µM [9]: 88%
- inhibition at 0.05 µM [10]: 100%
- Activity [11]: Non-toxic
- inhibition at 0.02 µM [12]: 31%
- Activity [13]: 1.4 mm
- Activity [15]: Active

- IC50 [14]: 25 nM
SMILES: CO[C@@H]1C[C@@H](O[C@H]2CC[C@@]3(C)C(=CC[C@H]4C(=O)OC5CO[C@]6(C)OC=C(CC[C@@H]43)[C@H]56)C2)O[C@H](C)[C@H]1O[C@H]1C[C@H](O)[C@H](O[C@H]2C[C@@H](OC)[C@@H](O[C@@H]3O[C@H](CO)[C@@H](O[C@@H]4O[C@H](CO)[C@@H](O)[C@H](O)[C@H]4O)[C@H](O)[C@H]3O)[C@H](C)O2)[C@@H](C)O1 (stereo not given in full) [PANICULATUMOSIDE E]
- Activity [16]: Active
- inhibition at 0.01 µM [1]: 16%
- Activity [17]: Active
- Activity [2]: 0 mm
- inhibition at 0.03 µM [3]: 73%
- Activity [4]: 1.3 mm
- Activity [5]: 1.1 mm
- Activity [6]: Active
- Activity [7]: Dose-dependent effect
- Activity [8]: 1.6 mm
- inhibition at 0.04 µM [9]: 87%
- inhibition at 0.05 µM [10]: 100%
- Activity [11]: Non-toxic
- inhibition at 0.02 µM [12]: 38%
- Activity [13]: 1.2 mm
- Activity [15]: Active

— ChEMBL document CHEMBL1156462, “Seco-pregnane steroids target the subgenomic RNA of alphavirus-like RNA viruses” (Proc Natl Acad Sci U S A, 2007)
